Active and inactive are the calls of the source. The rule behind the calls is not given here.
Assays:
Candida albicans [1] = test: Antifungal activity against Candida albicans isolate g5 grown in RPMI 1640 medium incubated for 24 hrs by microdilution method; assay type: functional; conditions: isolate g5, 24 h
In short: (§1)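 C. albicans standard strain SC5314 and clinical isolates g5 and 17# tested by broth microdilution in YNB or RPMI 1640 medium. Plates incubated at 35 °C for up to 72 h, with visual readings taken at 24 h. MIC taken as the lowest concentration preventing visible growth.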

Digitaria adscendens [2] = test: Pre-emergence herbicidal activity against Digitaria adscendens assessed as reduction in growth at 300g/ha measured after 24 days by green house pot method relative to control; assay type: functional; conditions: 576 h
[3] = tested on: Brassica rapa subsp. oleifera; test: Herbicidal activity against Brassica campestris L assessed as inhibition of rape root growth at 100 mg/l root growth incubated for 48 hrs relative to control; assay type: functional
In short: (§2)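 Rape seeds soaked in distilled water for 4 h, then placed on filter paper wetted with inhibitor solution, 15 seeds per 6-cm dish. Germinated in the dark at 28 °C for 48 h. Mean length of 10 roots per plate measured.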

Candida albicans [4] = test: Antifungal activity against Candida albicans SC5314 grown in RPMI 1640 medium incubated for 24 hrs by microdilution method; assay type: functional; conditions: SC5314, 24 h; in short: as §1
Amaranthus retroflexus [5] = test: Pre-emergence herbicidal activity against Amaranthus retroflexus assessed as reduction in growth at 300g/ha measured after 24 days by green house pot method relative to control; assay type: functional; conditions: 576 h
Candida albicans [6] = test: Inhibition of Candida albicans AHAS catalytic subunit at 100 uM using pyruvate as substrate measured after 30 mins by colorimetric method relative to control
In short: (§3)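 Colorimetric assay in 50 mM potassium phosphate pH 7.0 with 50 mM pyruvate, 1 mM thiamine diphosphate, 10 mM MgCl2 and 10 μM FAD. Incubated 30 min at 37 °C for plant AHAS and 30 °C for fungal AHAS. Acetolactate formed was then quantified.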

Ceratobasidium cereale = test: Antifungal activity against Rhizoctonia cerealis assessed as reduction in growth at 50 mg/l by mycelium growth rate method relative to control; assay type: functional
In short: (§4)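 Mycelium growth rate method against S. sclerotiorum, P. capsici, P. piricola, R. cerealis, W. anthracnose and R. bakanae. Each compound tested at 50 mg/L, with chlorothalonil and PTB as controls. Relative inhibitory ratio (%) calculated from mycelial growth.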

Phytophthora capsici = test: Antifungal activity against Phytophthora capsici assessed as reduction in growth at 50 mg/l by mycelium growth rate method relative to control; assay type: functional; in short: as §4
Tobacco mosaic virus [7] = test: Antiviral activity against Tobacco mosaic virus inoculated in Nicotiana tabacum leaves assessed as passivation by measuring local lesion numbers at 500 mg/l pre-incubated with virus for 30 mins followed by inoculation and measured up to 4 days; assay type: functional
In short: (§5)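 Passivation assay: TMV mixed with an equal volume of compound solution for 30 min, then rubbed onto the left half of N. tabacum L. leaves. The right half received virus mixed with solvent as control. Local lesions counted 3–4 days after inoculation. Compounds tested at 500 or 100 mg/L.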

Mythimna separata [8] = test: Insecticidal activity against Mythimna separata assessed as larval mortality at 600 mg/l by leaf-dip method; assay type: functional
Arabidopsis thaliana [9] = test: Inhibition of Arabidopsis thaliana AHAS catalytic subunit using pyruvate as substrate at 100 uM measured after 30 mins by colorimetric method relative to control; in short: as §3
[10] = tested on: Severe acute respiratory syndrome-related coronavirus; test: Inhibition of SARS coronavirus M protease using AVLQSGFRKK as substrate at 20 uM by FRET assay relative to control
In short: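 Purified SARS-CoV Mpro assayed by FRET. Protein, compound and substrate were preheated at 37 °C and oscillated. Fluorescence (ex 320/em 405 nm) was read every 5 s for 200 reads.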

Candida albicans [11] = test: Antifungal activity against Candida albicans isolate 17 grown in RPMI 1640 medium incubated for 24 hrs by microdilution method; assay type: functional; conditions: isolate 17, 24 h; in short: as §1
[12] = tested on: Brassica rapa subsp. oleifera; test: Herbicidal activity against Brassica campestris L assessed as inhibition of rape root growth at 10 mg/l root growth incubated for 48 hrs relative to control; assay type: functional; in short: as §2
[13] = tested on: Brassica rapa subsp. oleifera; test: Post-emergence herbicidal activity against Brassica campestris assessed as reduction in growth at 300g/ha measured after 24 days by green house pot method relative to control; assay type: functional; conditions: 576 h
Echinochloa crus-galli [14] = test: Pre-emergence herbicidal activity against Echinochloa crus-galli assessed as reduction in growth at 300g/ha measured after 24 days by green house pot method relative to control; assay type: functional; conditions: 576 h
Tobacco mosaic virus [15] = test: Antiviral activity against Tobacco mosaic virus inoculated in Nicotiana tabacum leaves assessed as passivation by measuring local lesion numbers at 100 mg/l pre-incubated with virus for 30 mins followed by inoculation and measured up to 4 days; assay type: functional; in short: as §5
Candida albicans [16] = test: Antifungal activity against Candida albicans isolate g5 grown in YNB medium incubated for 24 hrs by microdilution method; assay type: functional; conditions: isolate g5, 24 h; in short: as §1
[17] = tested on: Brassica rapa subsp. oleifera; test: Pre-emergence herbicidal activity against Brassica campestris assessed as reduction in growth at 300g/ha measured after 24 days green house pot method relative to control; assay type: functional; conditions: 576 h
Echinochloa crus-galli [18] = test: Post-emergence herbicidal activity against Echinochloa crus-galli assessed as reduction in growth at 300g/ha measured after 24 days by green house pot method relative to control; assay type: functional; conditions: 576 h
Candida albicans [19] = test: Inhibition of Candida albicans AHAS catalytic subunit at 10 uM using pyruvate as substrate measured after 30 mins by colorimetric method relative to control; in short: as §3
[20] = tested on: Botryosphaeria berengeriana; test: Antifungal activity against Physalospora pyricola assessed as reduction in growth at 50 mg/l by mycelium growth rate method relative to control; assay type: functional; in short: as §4
Arabidopsis thaliana [21] = test: Inhibition of Arabidopsis thaliana AHAS catalytic subunit using pyruvate as substrate at 10 uM measured after 30 mins by colorimetric method relative to control; in short: as §3
Candida albicans [22] = test: Antifungal activity against Candida albicans SC5314 grown in YNB medium incubated for 24 hrs by microdilution method; assay type: functional; conditions: SC5314, 24 h; in short: as §1
Candida albicans [23] = test: Antifungal activity against Candida albicans isolate 17 grown in YNB medium incubated for 24 hrs by microdilution method; assay type: functional; conditions: isolate 17, 24 h; in short: as §1
Fusarium fujikuroi = test: Antifungal activity against Gibberella fujikuroi assessed as reduction in growth at 50 mg/l by mycelium growth rate method relative to control; assay type: functional; in short: as §4
Colletotrichum = test: Antifungal activity against Colletotrichum (W. anthracnose) assessed as reduction in growth at 50 mg/l by mycelium growth rate method relative to control; assay type: functional; in short: as §4
Sclerotinia sclerotiorum = test: Antifungal activity against Sclerotinia sclerotiorum assessed as reduction in growth at 50 mg/l by mycelium growth rate method relative to control; assay type: functional; in short: as §4
Digitaria adscendens [24] = test: Post-emergence herbicidal activity against Digitaria adscendens assessed as reduction in growth at 300g/ha measured after 24 days by based green house pot method relative to control; assay type: functional; conditions: 576 h
Amaranthus retroflexus [25] = test: Post-emergence herbicidal activity against Amaranthus retroflexus assessed as reduction in growth at 300g/ha measured after 24 days by green house pot method relative to control; assay type: functional; conditions: 576 h
Mythimna separata [26] = test: Insecticidal activity against Mythimna separata assessed as larval mortality at 10 mg/l by leaf-dip method; assay type: functional
[27] = Inhibition of SARS coronavirus M protease using AVLQSGFRKK as substrate by FRET assay; design: species or system Severe acute respiratory syndrome-related coronavirus
In short: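 Purified SARS-CoV Mpro assayed by FRET. Protein, compound and substrate were preheated at 37 °C and oscillated. Fluorescence (ex 320/em 405 nm) was read every 5 s for 200 reads. IC50 from V0/V = 1+[I]/IC50.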

[28] = Cytotoxicity against HEK293T cells assessed as reduction in cell growth incubated for 48 hrs by MTT assay; assay type: cell-based, HEK-293T; conditions: human
In short: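 293T cells in logarithmic phase seeded at 12000 cells/well overnight, then exposed to a range of compound concentrations for 48 h. MTT added for a further 4 h, formazan dissolved in DMSO, and OD570 read. CC50 is the concentration reducing viability by 50%.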

SMILES	MIC (Candida albicans [1]) [µg/mL]	inhibition (INH) [3] [%]	MIC (Candida albicans [4]) [µg/mL]	inhibition (Candida albicans [6]) [%]	inhibition at 50 µg/mL (Ceratobasidium cereale) [%]	inhibition at 50 µg/mL (Phytophthora capsici) [%]	inhibition at 500 µg/mL (Tobacco mosaic virus [7]) [%]	mortality at 600 µg/mL (Mythimna separata [8]) [%]	inhibition (Arabidopsis thaliana [9]) [%]	inhibition [10] [%]	MIC (Candida albicans [11]) [µg/mL]	inhibition (INH) [12] [%]	MIC (Candida albicans [16]) [µg/mL]	inhibition (Candida albicans [19]) [%]	inhibition at 50 µg/mL [20] [%]	inhibition (Arabidopsis thaliana [21]) [%]	MIC (Candida albicans [22]) [µg/mL]	MIC (Candida albicans [23]) [µg/mL]	inhibition at 50 µg/mL (Fusarium fujikuroi) [%]	inhibition at 50 µg/mL (Colletotrichum) [%]	also measured
COc1cc(OC)nc(Sc2ccc(Br)cc2C(=O)O)n1	> 100	93.6	> 100	97	72.6	33.3	0	65	100	0	> 100	80.7	> 100	50.5	37.5	61	> 100	> 100	27.3	40.5	inhibition at 300 g/ha (Digitaria adscendens [2]): 27%; inhibition at 300 g/ha (Amaranthus retroflexus [5]): 93.8%; inhibition at 300 g/ha [13]: 80.2%; inhibition at 300 g/ha (Echinochloa crus-galli [14]): 0%; inhibition at 100 µg/mL (Tobacco mosaic virus [15]): 0%; inhibition at 300 g/ha [17]: 89.9%; inhibition at 300 g/ha (Echinochloa crus-galli [18]): 72.3%; inhibition at 50 µg/mL (Sclerotinia sclerotiorum): 63.9%; inhibition at 300 g/ha (Digitaria adscendens [24]): 12.8%; inhibition at 300 g/ha (Amaranthus retroflexus [25]): 58.7%
CNC(=O)c1cc(Cl)cc(C)c1NC(=O)c1cc(Br)nn1-c1ncccc1Cl [CHLORANTRANILIPROLE]	–	–	–	–	–	–	–	–	–	–	–	–	–	–	–	–	–	–	–	–	mortality at 10 µg/mL (Mythimna separata [26]): 100%
COc1nc(OC)nc(Sc2cccc(I)c2C#N)n1	> 100	51.6	> 100	69.3	52.4	8.3	22.8	45	66.7	100	> 100	0	> 100	45.4	29.7	51.6	> 100	> 100	30.3	33.3	IC50 [27]: 3.3 µM; CC50 at 48 h [28]: 30.5 µM; inhibition (Tobacco mosaic virus [15]): inactive; inhibition at 50 µg/mL (Sclerotinia sclerotiorum): 11.1%

Source: ChEMBL document CHEMBL4390648, “Chemical synthesis, crystal structure, versatile evaluation of their biological activities and molecular simulations of novel pyrithiobac derivatives” (Eur J Med Chem, 2019)
